From PubChem BioAssay
Jurkat NFkB inh = inhibitors of the PMA/ionomycin-induced NF-kB reporter in Jurkat cells; PMA/ionomycin-induced NF-kB luciferase reporter, luminescence; inhibition, % at 4 µM; 330,000 compounds, 0.53% hits; AID 435003; in the data active means inhibition above about 50%
MPTP inh = permeability transition pore inhibition | 360,000 compounds, 1.4% hits | inhibition, % at 10 µM | isolated mouse mitochondria, Ca2+ swelling absorbance, 30 min | AID 602449;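 active means inhibition of 50% or more, scaled per plate between neutral and stimulator controls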
NR2E3 ag-1 = agonists of human nuclear receptor NR2E3. Q9Y5X4. GST-NR2E3/biotin-RetCOR TR-FRET, 1536-well. inhibition of corepressor binding, % at 4.78 µM. 320,000 compounds, 0.12% hits. AID 2300;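 active means percent inhibition above the cutoff of mean plus 3 SD of all tested compounds, set per screening campaign, cut at about 20% in these data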
Target sequence (Q9Y5X4 whole entry, looked up): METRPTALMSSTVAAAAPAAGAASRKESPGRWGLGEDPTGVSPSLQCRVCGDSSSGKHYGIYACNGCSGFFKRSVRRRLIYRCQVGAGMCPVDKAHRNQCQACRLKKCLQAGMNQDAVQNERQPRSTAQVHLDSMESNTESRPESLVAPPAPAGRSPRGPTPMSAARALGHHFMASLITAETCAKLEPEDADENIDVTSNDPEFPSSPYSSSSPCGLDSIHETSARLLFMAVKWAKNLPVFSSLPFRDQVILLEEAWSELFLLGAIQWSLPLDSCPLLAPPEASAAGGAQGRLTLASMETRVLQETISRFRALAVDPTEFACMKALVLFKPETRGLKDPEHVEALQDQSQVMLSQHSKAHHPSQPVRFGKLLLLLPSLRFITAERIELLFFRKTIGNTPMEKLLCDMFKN
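Format: 1536-well format; test system: GST-NR2E3 and biotin-RetCOR proteins; read-out basis: percent inhibition of TR-FRET ratio; timing: 5 h incubation at 4 °C; detection: time-resolved FRET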
aDG glyco act = alpha-DG glycosylation activation; 360,000 compounds, 0.22% hits; activation, % at 10 µM; Pro5-aDG cells, alpha-DG glycosylation AlphaScreen (IIH6); 0% Pro5, 100% B10-LARGE cell signal;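 active means activation of at least 8% versus controls, or a plate z-score of at least 8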;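 further: Pro5 are CHO cells carrying HIG-tagged alpha-DG that lacks glycosylation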
NR2E3 ag-2 = human photoreceptor-specific nuclear receptor agonism; AID 602229; CHO-S Gal4-NCOR/VP16-NR2E3 two-hybrid, luciferase; Q9Y5X4; 360,000 compounds, 0.35% hits; inhibition of corepressor binding, % at 3.98 µM;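 active means inhibition above the mean of all tested compounds plus 3 SD, cut at about 70% in these data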;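 further: higher means lower luciferase signal from less NR2E3 corepressor binding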
697 NFkB inh = inhibitors of the PMA/ionomycin-induced NF-kB reporter in 697 B cells. 330,000 compounds, 0.33% hits. inhibition, % at 4 µM. 697 B-cell NF-kB luciferase reporter, 16 h. AID 435022; in the data active means inhibition above about 35%
MPTP counter = mitochondrial membrane potential, counter-screen. shares compounds with MPTP inh. isolated mitochondria, Rhodamine 123 fluorescence. inhibition, % at 10 µM. 5,000 compounds, 78% hits. AID 624504; in the data active means inhibition above about 22%
MPTP abs DR = dose response confirmation of mitochondrial permeability transition pore inhibitors. AID 651561. 780 compounds, 58% hits. IC50, µM. shares compounds with MPTP inh. isolated mitochondria swelling, absorbance; in the data active means IC50 below about 20 µM
MPTP counter DR = active in counter-screen for permeability transition pore inhibitors. isolated mitochondria counterscreen, fluorescence read-out. shares compounds with MPTP inh. 780 compounds, 49% hits. IC50, µM; in the data active means IC50 below about 80 µM
Of the large screens only hits and unclear results are named; the others gave an inactive call (follow-up assays come after a bar, where shown). Rows were chosen to be rich in hits. Some 2.4% of all compounds tested hit in one or more screens of this group.

C=CCc1cccc(/C=N/NC(=O)c2ccc3nc[nH]c3c2)c1O	none
Fc1ccccc1C1c2cccn2CCN1C(=S)Nc1ccc(Br)cc1 (stereo unspecified)	MPTP inh 101 | MPTP counter 92
Cc1cccc(C(=O)Nc2ccccc2SCC(=O)Nc2ccc(C)c(Cl)c2)c1	MPTP inh 90 | MPTP counter 83
CN(CC(=O)Nc1cccc(F)c1)C(=O)c1cccc(-n2cccc2)c1	none
Cn1c(N=Nc2ccc(N3CCOCC3)cc2)[n+](C)c2ccccc21	MPTP inh 81 (no result: Jurkat NFkB inh, NR2E3 ag-1, 697 NFkB inh) | MPTP counter 25
O=C1NC[C@H](Cc2ccccc2)N(C[C@@H]2CCCN2C[C@H](Cc2ccc(O)cc2)N2C[C@H](Cc3ccccc3)N(CCc3ccccc3)C(=O)C2=O)C1=O	none (no result: Jurkat NFkB inh, NR2E3 ag-1, 697 NFkB inh)
CCc1ccc(-c2cc(C)no2)cc1S(=O)(=O)NCc1ccccc1OC	none
COc1ccc(C(NC(=O)C2CCCCC2)c2c(O)ccc3ccccc23)cc1 (stereo unspecified)	MPTP inh 81.0 | MPTP counter 69.4
Fc1cc(Br)ccc1NC(=S)NCCc1ccccc1	MPTP inh 78.9 | MPTP counter 83.4
Cc1c(CCOC(=O)CC23CC4CC(CC(C)(C4)C2)C3)sc[n+]1CC(=O)c1ccccc1	MPTP inh 68 | MPTP counter 24
COc1cc(/C=C(\C#N)c2nc3ccccc3[nH]2)ccc1Oc1ccc([N+](=O)[O-])cn1	MPTP inh 78.2 | MPTP counter 55.0
CCCc1ccc(/C=C2\C(=O)c3ccccc3C(O)=C2C(=O)OCC)cc1	none (no result: MPTP inh, aDG glyco act, NR2E3 ag-2)
O=C(NNC(=S)Nc1ccc(Cl)cc1Cl)c1ccc(N2CCOCC2)c([N+](=O)[O-])c1	MPTP inh 98.4 | MPTP counter 62.9
O=S(=O)(c1ccc(NC(=S)NCc2ccco2)cc1)N1CCCCC1	MPTP inh 78.6 | MPTP counter 92.1
CCOc1ccc(C(C)NC(=S)NCc2ccc(Cl)cc2)cc1 (stereo unspecified)	MPTP inh 60.2 | MPTP counter 93.6
CCOC(=O)C1=C(O)c2ccccc2C(=O)/C1=C\c1ccc(CC)cc1	MPTP inh 67 (no result: Jurkat NFkB inh, 697 NFkB inh) | MPTP counter 77
O=[N+]([O-])c1ccc(N/N=C2\CC3CC=CC23)c([N+](=O)[O-])c1 (stereo unspecified)	MPTP inh 92 | MPTP counter 75
CCCCN(C(=O)CCn1c(=O)oc2ccccc21)c1ccccc1	none
OC(CNCc1ccccc1)c1ccccc1 (stereo unspecified)	none
Brc1ccsc1-c1csc(-c2ccncc2)n1	none
NCc1csc(NC(=O)Nc2cccc(Cl)c2)n1	none (no result: Jurkat NFkB inh, NR2E3 ag-1, 697 NFkB inh)
O=C(NNc1nc2c(F)cccc2s1)c1ccc(F)cc1	MPTP inh 66.0 | MPTP counter 90.0
O=C1c2cccc(OCc3ccc(F)cc3)c2CCN1Cc1ccc(F)cc1	MPTP inh 79 | MPTP counter 83
CCCCN1C(=N)N([C@@H](C)CN2CCC[C@H]2CN2C(N)=NC[C@H]2CC(C)C)C[C@H]1Cc1ccccc1	MPTP inh 67 (no result: NR2E3 ag-1) | MPTP counter inactive | MPTP abs DR 9 | MPTP counter DR inactive
O=[N+]([O-])c1ccc(/C=N/N/C(=N/c2ccccn2)c2ccccn2)cc1	none
O=C1NC(=S)CN1c1ccccc1	none
COc1ccc(OC)c(NC(=O)CCNS(=O)(=O)c2ccc3c(c2)CC(C)N3C(C)=O)c1 (stereo unspecified)	none (no result: Jurkat NFkB inh, NR2E3 ag-1, 697 NFkB inh)
CCOc1ccc(S(=O)(=O)/N=C(/Nc2ccc(OC)cc2)c2ccccc2)cc1	none
C[C@H]1Cn2cnc(C(=O)Nc3cccc(Cl)c3)c2C(=O)N1	none (no result: Jurkat NFkB inh, NR2E3 ag-1, 697 NFkB inh)
COC(=O)c1cc(OC)c(OC)cc1NC(=S)Nc1cccc(Cl)c1	MPTP inh 90.7 | MPTP counter 110.3
O=C(NCCCN1CCOCC1)/C(=C/c1ccc(-c2cccc([N+](=O)[O-])c2)o1)NC(=O)c1ccccc1	none (no result: Jurkat NFkB inh, NR2E3 ag-1, 697 NFkB inh)
Fc1cccc2sc(Nc3nnc(-c4ccccc4)o3)nc12	MPTP inh 75.7 | MPTP counter 76.0
Cn1cc2c(=O)n(/N=C/c3ccccc3)cnc2n1	none
CN1C(=O)/C(=C/c2cc(N=Nc3ccccc3)ccc2O)SC1=S	MPTP inh 95 | MPTP counter 61
N#Cc1cnc(Sc2ccccc2)nc1	none
C=CCn1c(SC(C)C(=O)NCCC2=CCCCC2)nc2ccccc2c1=O (stereo unspecified)	none
Cc1ccnc(NC(=O)c2cccc(OC(F)F)c2)n1	none
Cc1cc(C)c(O)c(-c2cc(C(=O)Nc3cccnc3)[nH]n2)c1	MPTP inh 59 | MPTP counter 60
O=C(Nc1cccc(Cl)c1)O/N=C\c1ccncc1	MPTP inh 82.4 | MPTP counter 93.2
Cc1[nH]n(-c2ccccc2)c(=O)c1C(C[N+](=O)[O-])c1ccc(Br)cc1 (stereo unspecified)	MPTP inh 73 | MPTP counter 37
COc1ccc2[nH]c(-c3cccc(F)c3)cc(=O)c2c1	none
COc1ccc(OCc2n(CC(=O)OC3CC(C)CCC3C(C)C)c3ccccc3[n+]2C)cc1 (stereo unspecified)	none
O=C(Nc1ccc(Cl)cc1)Nc1nc(-c2ccccc2O)cs1	MPTP inh 99 | MPTP counter 67
CCOC(=O)CSc1nc2ccc(N3CCOCC3)cc2c(=O)n1Cc1ccccc1	none
CCCn1nnc(NC(=O)/C=C/c2ccc(C(C)C)cc2)n1	none
C[C@H](CO)N1C[C@H](C)[C@@H](CN(C)Cc2ccncc2)Oc2c(NS(=O)(=O)c3ccccc3)cccc2C1=O	none (no result: NR2E3 ag-1)
CC(C)(C)C1CCC(OCC(O)CN2CCCC2)CC1 (stereo unspecified)	none
Cc1cc(-c2ccc(C)c(S(=O)(=O)NCCCN3CCN(c4ccccc4)CC3)c2)on1	none
O=C(Nc1cc(S(=O)(=O)N2CCCCC2)ccc1O)c1ccccc1NS(=O)(=O)c1ccc(F)c(F)c1	MPTP inh 91 | MPTP counter 65
CCC1CCCCN1C(=O)c1cccc(S(=O)(=O)Nc2cc(C(F)(F)F)ccc2Cl)c1 (stereo unspecified)	MPTP inh 73.5 | MPTP counter 80.7
COc1ccc(NC(=O)C[C@H]2C(=O)N(c3ccc(Br)cc3)C[C@@H]2c2ccc(OC)cc2)cc1	none (no result: Jurkat NFkB inh, NR2E3 ag-1, 697 NFkB inh)
